Results on 23 compounds are retold here after ChEMBL document CHEMBL1130400, “Discovery of a novel, selective, and orally bioavailable class of thrombin inhibitors incorporating aminopyridyl moieties at the P1 position” (J Med Chem, 1997).

Series [1] concerns the target T1, Coagulation factor X (Homo sapiens, UniProt P00742). Briefly: (§1) In vitro inhibitory activity against Coagulation factor X. In short, it runs like this:
(§2)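 Ki from the dependence of initial rate on inhibitor concentration. Proteinase (human FXa, or bovine trypsin) equilibrated with inhibitor, then chromogenic substrate added. p-Nitroaniline release followed as the absorbance increase at 405 nm.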

Another series concerns the target Prothrombin (Homo sapiens, UniProt P00734). Briefly: In vitro inhibitory activity against human thrombin(IIa).
In series [2] the target is T2, Serine protease 1 (Bos taurus, UniProt P00760).
T2 sequence (P00760 whole entry): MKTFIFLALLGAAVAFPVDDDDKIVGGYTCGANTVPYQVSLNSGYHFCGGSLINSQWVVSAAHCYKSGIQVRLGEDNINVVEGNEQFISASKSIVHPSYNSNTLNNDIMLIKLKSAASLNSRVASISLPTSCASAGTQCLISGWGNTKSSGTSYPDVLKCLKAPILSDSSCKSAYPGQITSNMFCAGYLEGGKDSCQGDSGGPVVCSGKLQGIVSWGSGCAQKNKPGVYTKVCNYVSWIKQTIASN
Briefly: In vitro inhibitory activity against bovine trypsin. The essentials:
as §2

A short description of series [3]: Partition coefficient (logP). The series is classed as physicochemical. The conditions noted are these: octanol/water.
Series [4] is described as follows: Oral bioavailability in rat. The note with it: in vivo. The series is classed as ADME, organism-based. The essentials:
(§3)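 Rats were anesthetized and fitted with catheters in the left jugular vein (dosing) and left carotid artery (sampling). Next day, conscious rats were dosed iv at 2 mpk or orally by gastric lavage at 10 mpk. Blood was drawn before dosing and at increasing times after. Plasma inhibitor levels gave concentration–time curves. F was derived by comparing dose-normalized AUCs from oral and iv dosing.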

The nature of series [5]: pKa was determined. The series is classed as physicochemical.
Series [6] can be described thus: Maximum plasma concentration after p.o. (10 mpk) administration in rats. The series is classed as ADME, organism-based. Also noted: route oral. The note with it: rat, po, 10 mg/kg. In short, it runs like this:
as §3

Series [7] is described as follows: Maximum time of retention in plasma, after peroral (10 mpk) administration in rats. The series is classed as ADME, organism-based. The note with it: rat, po, 10 mg/kg. The essentials:
as §3

Series [8] in a line: Half life in rats. The series is classed as ADME, organism-based. The note with it: rat, in vivo. In short, it runs like this: as §3
Series [9] in a line: Clearance values in rats after iv administration. The series is classed as ADME, organism-based. The conditions noted are these: rat, in vivo. In short, it runs like this: as §3
Series [10] addresses T2, Serine protease 1. Briefly: In vitro iinhibitory activity against bovine trypsin. In short, it runs like this: (§4)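 Ki values for bovine trypsin and human factor Xa came from the inhibitor-concentration dependence of the initial rate of p-nitroaniline release. Enzyme and inhibitor were equilibrated first, then chromogenic substrate was added, and the rate of absorbance increase at 405 nm was followed.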

Series [11] concerns the target T1, Coagulation factor X. The description is as §1. The essentials:
as §4
This is another data set of the same source.

SMILES strings stand for the structures.

T1 sequence (P00742 41-179 limits assumed): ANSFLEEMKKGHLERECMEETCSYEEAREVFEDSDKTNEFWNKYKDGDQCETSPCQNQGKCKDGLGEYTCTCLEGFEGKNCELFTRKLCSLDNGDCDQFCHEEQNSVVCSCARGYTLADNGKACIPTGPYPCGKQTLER
T1 sequence (P00742 235-488 limits assumed): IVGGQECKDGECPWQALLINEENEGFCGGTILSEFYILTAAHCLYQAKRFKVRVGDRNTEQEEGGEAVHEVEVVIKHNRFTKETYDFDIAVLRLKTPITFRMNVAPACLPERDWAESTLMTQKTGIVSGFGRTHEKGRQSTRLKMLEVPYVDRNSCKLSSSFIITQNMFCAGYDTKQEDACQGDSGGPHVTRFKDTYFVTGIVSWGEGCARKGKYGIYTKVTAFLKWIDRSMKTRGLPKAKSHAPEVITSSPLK

As for `Nc1nc(CNC(=O)[C@@H]2CCCN2C(=O)[C@H](N)C(C2CCCCC2)C2CCCCC2)cs1`, the figures for the inhibition constant (Ki) at Coagulation factor X [1], at Prothrombin and at Serine protease 1 [2] were more than 100 µM, 0.07 µM and 144 µM, respectively.
The matching figures for `Nc1nc(CNC(=O)[C@@H]2CCCN2C(=O)[C@@H](Cc2ccc(Cl)c(Cl)c2)NS(=O)(=O)Cc2ccccc2)cs1`: more than 100 µM, 0.36 µM and 767 µM.
As for `Cc1cc(N)nc(C)c1CNC(=O)[C@@H]1CCCN1C(=O)[C@H](N)C(C1CCCCC1)C1CCCCC1`, the inhibition constant Ki was 160 µM on Coagulation factor X [1] and 3 µM on Serine protease 1 [2].
`CN[C@H](Cc1ccccc1)C(=O)N1CCC[C@H]1C(=O)NC[C@H]1CC[C@H](N)CC1` yielded a logP in [3] of -1.68. In series [4], this compound returned a bioavailability of 1%. In [5], this compound returned a pKa of 10.2. For the same compound, the results for the inhibition constant Ki on Coagulation factor X [1] and at Serine protease 1 [2] were more than 1000 µM and 11 µM, respectively.
As for `Cc1cc(N)nc(C)c1CNC(=O)[C@@H]1CCCN1C(=O)[C@@H](Cc1ccc(Cl)c(Cl)c1)NS(=O)(=O)Cc1ccccc1`, the inhibition constant (Ki) on Coagulation factor X [1] was 52 µM; at Prothrombin, 0.011 µM; at Serine protease 1 [2], 8.9 µM.
The matching figures for `Nc1ccc(CNC(=O)[C@@H]2CCCN2C(=O)[C@@H](Cc2ccc(Cl)c(Cl)c2)NS(=O)(=O)Cc2ccccc2)cn1`: 7.6 µM, 0.003 µM and 0.43 µM.
For the compound `Cc1cc(N)nc(C)c1CNC(=O)[C@@H]1CCCN1C(=O)[C@H](NC(=O)OC(C)(C)C)C(c1ccccc1)c1ccccc1`, in series [6], the highest level (Cmax) was 610 nM. In addition, the logP in series [3] was determined as 1.65. Moreover, in series [7], the time to peak (Tmax) is 53 min. The bioavailability in series [4] worked out at 40%. Besides, the half-life in series [8] was 50 min. Also, the Ki stood at 160 µM on Coagulation factor X [1], 0.0036 µM on Prothrombin and 2.5 µM at Serine protease 1 [2]. In series [9], this compound gave a clearance of 76 mL/min/kg.
As for `Cc1cc(N)nc(C)c1CNC(=O)[C@@H]1CCCN1C(=O)[C@H](NC(=O)OC(C)(C)C)C(C1CCCCC1)C1CCCCC1`, the values for the Ki on Coagulation factor X [1], on Prothrombin and on Serine protease 1 [2] were 16 µM, 0.0022 µM and 1.5 µM, respectively.
Turning to `Nc1ccc(CNC(=O)[C@@H]2CCCN2C(=O)[C@@H](Cc2ccc(Cl)c(Cl)c2)NS(=O)(=O)Cc2ccccc2)cc1`, the highest level in series [6] (Cmax) was 660 nM. In series [3], this compound came in with a lipophilicity (logP) of more than 3.68. Further, the Tmax in series [7] was 53 min. This compound also yielded a bioavailability in series [4] of 35%. Further, the half-life in series [8] came out at 20 min. Besides, in series [5], the pKa came out at 4.8. The results for the Ki on Coagulation factor X [1] and at Serine protease 1 [2] were 10 µM and 12 µM, respectively. This compound also showed a clearance in [9] of 71 mL/min/kg.
With `CC(C)(C)OC(=O)N[C@@H](C(=O)N1CCC[C@H]1C(=O)NCc1csc(N)n1)C(C1CCCCC1)C1CCCCC1`, the Ki is more than 100 µM on Coagulation factor X [1], 0.35 µM at Prothrombin and 52 µM on Serine protease 1 [10].
Turning to `CC(C)(C)OC(=O)N[C@@H](C(=O)N1CCC[C@H]1C(=O)NCc1ccc(N)nc1)C(c1ccccc1)c1ccccc1`, the inhibitory constant (Ki) on Coagulation factor X [1] was more than 200 µM; at Prothrombin, 0.0076 µM; on Serine protease 1 [2], 1.3 µM.
As to `O=C(NCc1ccccc1)[C@@H]1CCCN1C(=O)[C@@H](Cc1ccc(Cl)c(Cl)c1)NS(=O)(=O)Cc1ccccc1`, the Ki was 14 µM on Coagulation factor X [1], 0.11 µM on Prothrombin and 384 µM at Serine protease 1 [2].
The matching figures for `Nc1nc(CNC(=O)[C@@H]2CCCN2C(=O)[C@H](N)C(c2ccccc2)c2ccccc2)cs1`: more than 100 µM, 0.35 µM and 277 µM.
On to `Nc1cc(CNC(=O)[C@@H]2CCCN2C(=O)[C@@H](Cc2ccc(Cl)c(Cl)c2)NS(=O)(=O)Cc2ccccc2)cs1`, for which the Ki on Coagulation factor X [11] was more than 100 µM; at Prothrombin, 0.13 µM; on Serine protease 1 [2], 56 µM.
As to `Nc1ccc(CNC(=O)[C@@H]2CCCN2C(=O)[C@H](N)C(c2ccccc2)c2ccccc2)cn1`, the figures for the Ki on Coagulation factor X [1], at Prothrombin and at Serine protease 1 [2] were 94 µM, 0.012 µM and 5.4 µM, respectively.
The matching figures for `CC(C)(C)OC(=O)N[C@@H](C(=O)N1CCC[C@H]1C(=O)NCc1csc(N)n1)C(c1ccccc1)c1ccccc1`: more than 100 µM, 0.9 µM and more than 100 µM.
As for `CC(C)(C)OC(=O)N[C@@H](C(=O)N1CCC[C@H]1C(=O)NCc1ccc(N)nc1)C(C1CCCCC1)C1CCCCC1`, in [6], the highest concentration (Cmax) turned out to be 1430 nM. Also, in [3], the logP is more than 3.35. The time to peak (Tmax) in series [7] is 120 min. In series [4], the bioavailability stood at 60%. The same compound had a half-life in series [8] of 35 min. This compound gave a pKa in series [5] of 6.5. The inhibition constant (Ki) on Coagulation factor X [1] is 4.4 µM; on Prothrombin it was 0.003 µM; at Serine protease 1 [2], 0.657 µM. In series [9], this compound gave a clearance of 27 mL/min/kg.
On to `O=C(NCc1ccncc1)[C@@H]1CCCN1C(=O)[C@@H](Cc1ccc(Cl)c(Cl)c1)NS(=O)(=O)Cc1ccccc1`, for which the values for the Ki on Coagulation factor X [1], on Prothrombin and on Serine protease 1 [2] were more than 200 µM, 0.51 µM and 31 µM, respectively.
On to `O=C(NCc1cccnc1)[C@@H]1CCCN1C(=O)[C@@H](Cc1ccc(Cl)c(Cl)c1)NS(=O)(=O)Cc1ccccc1`, for which the Ki at Coagulation factor X [1] stood at 230 µM; at Prothrombin it was 0.38 µM; at Serine protease 1 [2] it was 284 µM.
The compound `Nc1ccc(CNC(=O)[C@@H]2CCCN2C(=O)[C@H](N)C(C2CCCCC2)C2CCCCC2)cn1` yielded a Cmax in [6] of 530 nM. Further, in series [3], the logP stood at 2.21. Moreover, in series [7], the Tmax is 26 min. For the same compound, in series [4], the bioavailability came out at 76%. The compound also yielded a half-life in [8] of 102 min. The same compound returned a pKa in [5] of 6.2. Further, the inhibition constant Ki on Coagulation factor X [1] amounted to 8.3 µM; on Prothrombin, 0.00082 µM; on Serine protease 1 [2], 1.2 µM. Also, the clearance in series [9] is more than 200 mL/min/kg.
`Cc1cc(N)nc(C)c1CNC(=O)[C@@H]1CCCN1C(=O)[C@H](N)C(c1ccccc1)c1ccccc1`: the Ki stood at 240 µM at Coagulation factor X [1], 0.01 µM at Prothrombin and 8.3 µM at Serine protease 1 [2].
With `CC(C)(C)OC(=O)N[C@H](Cc1ccccc1)C(=O)N1CCC[C@H]1C(=O)NCc1ccc(N)cc1`, the inhibition constant Ki was determined as 420 µM on Coagulation factor X [1], 3.7 µM at Prothrombin and 233 µM on Serine protease 1 [2].
The matching figures for `CC(C)(C)OC(=O)N[C@@H](C(=O)N1CCC[C@H]1C(=O)NCc1csc(N)c1)C(C1CCCCC1)C1CCCCC1`: 27 µM, 0.56 µM and 45 µM.
